A value given as a limit tells only on which side of the number the result lay.

Series [1] can be described thus: Lipophilicity, log P of the compound. To be noted: octanol/water. It counts as physicochemical. An outline of the steps: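 Log Po/w estimated by reversed-phase HPLC on a C8 column. Mobile phases were methanol with 0.25% 1-octanol and octanol-saturated water with 0.02 M MOPS and 0.15% n-decylamine, pH 7.4, at 1 mL/min. Uracil served as void marker. log k′w was obtained by linear extrapolation of retention over 60–85% methanol.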

For series [2], the target named is T1, Epidermal growth factor receptor (Homo sapiens, UniProt P00533). Briefly: Inhibition of human EGFR tyrosine kinase phosphorylation expressed in mouse BaF3 cells. It counts as functional, cell-based.
T1 sequence (P00533 whole entry): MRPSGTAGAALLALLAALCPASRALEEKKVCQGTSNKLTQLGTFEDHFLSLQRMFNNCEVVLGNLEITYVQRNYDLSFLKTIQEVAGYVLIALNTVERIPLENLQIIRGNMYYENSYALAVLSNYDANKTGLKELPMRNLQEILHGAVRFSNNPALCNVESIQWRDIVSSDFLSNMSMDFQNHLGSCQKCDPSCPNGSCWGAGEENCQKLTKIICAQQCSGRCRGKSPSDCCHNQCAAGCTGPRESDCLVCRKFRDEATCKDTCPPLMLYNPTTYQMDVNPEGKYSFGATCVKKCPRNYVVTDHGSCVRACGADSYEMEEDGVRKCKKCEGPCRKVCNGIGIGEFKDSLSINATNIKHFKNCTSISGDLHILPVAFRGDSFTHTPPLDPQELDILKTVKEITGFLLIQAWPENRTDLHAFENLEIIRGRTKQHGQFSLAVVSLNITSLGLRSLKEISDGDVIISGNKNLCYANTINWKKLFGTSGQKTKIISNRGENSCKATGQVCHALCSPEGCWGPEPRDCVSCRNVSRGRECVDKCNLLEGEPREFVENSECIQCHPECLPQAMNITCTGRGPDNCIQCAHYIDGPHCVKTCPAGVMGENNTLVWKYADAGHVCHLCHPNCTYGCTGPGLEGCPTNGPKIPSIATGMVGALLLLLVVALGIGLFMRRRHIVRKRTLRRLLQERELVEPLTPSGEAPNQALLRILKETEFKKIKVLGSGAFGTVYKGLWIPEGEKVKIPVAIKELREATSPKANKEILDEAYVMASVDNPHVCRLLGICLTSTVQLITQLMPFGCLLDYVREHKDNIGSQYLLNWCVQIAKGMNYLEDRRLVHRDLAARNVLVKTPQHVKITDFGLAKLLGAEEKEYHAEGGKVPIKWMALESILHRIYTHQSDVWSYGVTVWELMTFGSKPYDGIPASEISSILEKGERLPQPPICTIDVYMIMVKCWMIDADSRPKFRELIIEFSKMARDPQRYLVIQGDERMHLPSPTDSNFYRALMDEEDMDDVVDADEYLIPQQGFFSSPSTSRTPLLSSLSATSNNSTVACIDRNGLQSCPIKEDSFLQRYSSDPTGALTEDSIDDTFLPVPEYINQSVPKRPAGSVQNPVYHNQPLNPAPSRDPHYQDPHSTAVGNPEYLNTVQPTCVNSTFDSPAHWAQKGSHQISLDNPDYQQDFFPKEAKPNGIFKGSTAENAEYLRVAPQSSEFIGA
Series [3] concerns the target T1, Epidermal growth factor receptor. Description: Displacement of [125I]4-(3-iodoanilino)-6,7-dimethoxyquinazoline from EGFR tyrosine kinase in human A431 cell membranes. Also noted: species or system A-431.
Series [4] addresses Receptor tyrosine-protein kinase erbB-2 (Homo sapiens, UniProt P04626). Description: Inhibition of human ErbB2 tyrosine kinase phosphorylation expressed in mouse BaF3 cells. Format: functional, cell-based.
In series [5] the target is Receptor tyrosine-protein kinase erbB-4 (Homo sapiens, UniProt Q15303). Description: Inhibition of human ErbB4 tyrosine kinase phosphorylation expressed in human CEM/4 cells. Format: functional, cell-based. An outline of the steps: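 CEM cells expressing ErbB4, grown in RPMI with 10% heat-inactivated FBS and G418, then serum-starved 24 h at 37 °C. About 10^7 cells/mL given inhibitor at three to five concentrations for 2 h at 37 °C, chilled 20 min, then stimulated with NRG1β 100 ng/mL final for 7 min on ice. Lysate glycoproteins captured on ConA. Phosphotyrosine read by 4G10 immunoblot. IC50 read against DMSO standard curve.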
Sequence of Receptor tyrosine-protein kinase erbB-4 (Q15303 whole entry): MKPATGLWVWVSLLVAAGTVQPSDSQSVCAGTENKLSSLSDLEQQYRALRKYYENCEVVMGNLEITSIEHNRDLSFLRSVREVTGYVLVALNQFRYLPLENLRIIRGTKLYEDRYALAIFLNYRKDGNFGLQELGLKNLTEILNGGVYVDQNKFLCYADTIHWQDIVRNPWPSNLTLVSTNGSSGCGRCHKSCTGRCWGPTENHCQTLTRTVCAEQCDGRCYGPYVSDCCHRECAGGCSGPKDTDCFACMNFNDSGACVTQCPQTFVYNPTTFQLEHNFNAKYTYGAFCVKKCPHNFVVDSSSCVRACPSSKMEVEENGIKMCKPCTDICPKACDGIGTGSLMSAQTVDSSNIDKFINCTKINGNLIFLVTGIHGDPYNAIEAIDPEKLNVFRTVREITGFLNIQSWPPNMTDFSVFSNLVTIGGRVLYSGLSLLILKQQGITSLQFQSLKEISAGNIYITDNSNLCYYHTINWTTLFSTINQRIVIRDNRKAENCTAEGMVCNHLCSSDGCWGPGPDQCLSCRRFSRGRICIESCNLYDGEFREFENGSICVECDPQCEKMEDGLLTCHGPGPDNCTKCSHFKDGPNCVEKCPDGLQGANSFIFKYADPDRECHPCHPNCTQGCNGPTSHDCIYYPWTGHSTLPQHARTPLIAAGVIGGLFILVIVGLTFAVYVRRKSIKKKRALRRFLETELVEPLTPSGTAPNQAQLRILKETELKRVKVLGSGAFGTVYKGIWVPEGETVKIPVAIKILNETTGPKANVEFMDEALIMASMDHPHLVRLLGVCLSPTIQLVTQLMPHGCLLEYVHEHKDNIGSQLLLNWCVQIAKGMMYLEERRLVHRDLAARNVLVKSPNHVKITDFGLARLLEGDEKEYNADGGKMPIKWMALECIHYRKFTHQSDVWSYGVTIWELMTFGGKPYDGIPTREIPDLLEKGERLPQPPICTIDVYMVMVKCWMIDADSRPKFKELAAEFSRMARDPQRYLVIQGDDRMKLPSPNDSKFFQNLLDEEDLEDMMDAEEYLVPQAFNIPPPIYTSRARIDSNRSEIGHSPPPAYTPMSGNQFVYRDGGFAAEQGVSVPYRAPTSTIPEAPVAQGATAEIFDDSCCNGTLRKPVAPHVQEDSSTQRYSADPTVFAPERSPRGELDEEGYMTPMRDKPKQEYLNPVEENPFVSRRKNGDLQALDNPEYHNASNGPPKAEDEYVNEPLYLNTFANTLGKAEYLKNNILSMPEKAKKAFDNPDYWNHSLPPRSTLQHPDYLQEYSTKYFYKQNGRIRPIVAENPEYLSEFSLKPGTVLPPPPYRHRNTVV

Sequence of Receptor tyrosine-protein kinase erbB-2 (P04626 whole entry): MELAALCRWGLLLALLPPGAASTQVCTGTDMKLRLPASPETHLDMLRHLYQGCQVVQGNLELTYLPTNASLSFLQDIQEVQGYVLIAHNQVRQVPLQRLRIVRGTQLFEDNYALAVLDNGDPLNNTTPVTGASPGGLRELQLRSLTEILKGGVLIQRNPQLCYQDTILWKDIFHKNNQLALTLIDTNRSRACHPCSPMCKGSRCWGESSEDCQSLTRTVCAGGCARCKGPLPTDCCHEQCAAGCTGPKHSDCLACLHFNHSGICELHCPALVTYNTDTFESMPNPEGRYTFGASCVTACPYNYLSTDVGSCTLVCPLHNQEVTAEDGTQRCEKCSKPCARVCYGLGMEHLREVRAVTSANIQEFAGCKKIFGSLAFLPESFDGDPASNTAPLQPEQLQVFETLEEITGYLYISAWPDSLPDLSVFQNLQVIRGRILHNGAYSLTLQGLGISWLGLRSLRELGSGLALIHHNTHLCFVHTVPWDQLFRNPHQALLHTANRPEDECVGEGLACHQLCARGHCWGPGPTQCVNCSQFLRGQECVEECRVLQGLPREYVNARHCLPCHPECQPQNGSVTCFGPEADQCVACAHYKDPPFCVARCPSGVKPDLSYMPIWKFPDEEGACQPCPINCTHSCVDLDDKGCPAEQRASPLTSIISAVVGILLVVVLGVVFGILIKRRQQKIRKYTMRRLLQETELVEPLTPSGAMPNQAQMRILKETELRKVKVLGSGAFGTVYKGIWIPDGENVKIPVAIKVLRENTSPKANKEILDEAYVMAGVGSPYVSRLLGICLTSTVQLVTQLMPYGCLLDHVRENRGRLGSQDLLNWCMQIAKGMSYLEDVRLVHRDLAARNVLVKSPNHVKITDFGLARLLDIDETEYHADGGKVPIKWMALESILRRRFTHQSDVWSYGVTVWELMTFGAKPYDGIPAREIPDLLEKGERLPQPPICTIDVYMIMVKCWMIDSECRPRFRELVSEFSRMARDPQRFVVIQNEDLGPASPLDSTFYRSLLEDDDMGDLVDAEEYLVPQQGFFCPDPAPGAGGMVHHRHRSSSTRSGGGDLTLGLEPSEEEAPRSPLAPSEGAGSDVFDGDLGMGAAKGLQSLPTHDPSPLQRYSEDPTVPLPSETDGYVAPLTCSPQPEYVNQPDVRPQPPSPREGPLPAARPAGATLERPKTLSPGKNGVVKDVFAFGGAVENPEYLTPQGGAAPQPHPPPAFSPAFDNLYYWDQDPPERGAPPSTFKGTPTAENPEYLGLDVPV

`COc1cc2ncnc(Nc3ccc(F)cc3)c2cc1OC` registered a log partition coefficient (logP) in series [1] of 2.87. The half-maximal inhibitory concentration (IC50) in series [2] turned out to be 19.1 nM; in series [3], 51 nM.
The corresponding values for `CCOc1cc2ncnc(Nc3cc(F)cc(C(F)(F)F)c3)c2cc1OCC` are 5.49, above 50 nM and 8.95 nM.
The matching figures for `COc1cc2ncnc(Nc3cc(F)cc(C(F)(F)F)c3)c2cc1OC`: 4.66, 19.1 nM and 20 nM.
For the molecule `CCOc1cc2ncnc(NCc3ccc(F)cc3)c2cc1OCC`, the IC50 is 231 nM in series [4], above 100 nM in series [5], 6.6 nM in series [2] and 17 nM in series [3]. The logP in series [1] came out at 3.78.
As to `COc1cc2ncnc(NCc3ccc(F)cc3)c2cc1OC`, in series [1], the logP was 3.02.
In series [1], `CCOc1cc2ncnc(Nc3ccccc3F)c2cc1OCC` came in with a logP of 3.02. In addition, the IC50 in series [2] was determined as 15.8 nM; in series [3] it was 9.31 nM.
The matching figures for `CCOc1cc2ncnc(Nc3ccc(F)cc3)c2cc1OCC`: 3.73, 23.1 nM and 16 nM.
`COc1cc2ncnc(Nc3cccc(Br)c3)c2cc1OC` yielded a logP in series [1] of 3.49. Further, half-maximal inhibition in series [5] (IC50) was put at 49 nM.
Regarding `CCOc1cc2ncnc(Nc3cccc(Br)c3)c2cc1OCC`, the IC50 in series [4] was found to be 215 nM; in series [5] it was 50 nM; in series [2] it was 3.2 nM; in series [3], 0.41 nM. Moreover, in series [1], the logP was found to be 4.4.
`CCOc1cc2ncnc(Nc3cccc(F)c3)c2cc1OCC`: in series [1], the logP turned out to be 3.71. For the same molecule, the IC50 in series [2] is 6.5 nM; in series [3], 8.17 nM.
As to `CCOc1cc2ncnc(Nc3cccc(I)c3)c2cc1OCC`, the IC50 in series [4] came to 69 nM; in series [5], 59 nM; in series [2] it was 4.6 nM; in series [3] it was 0.64 nM. For the same molecule, in series [1], the logP is 4.62.
Regarding `COc1cc2ncnc(Nc3cccc(I)c3)c2cc1OC`, the logP in series [1] is 3.65. Moreover, the IC50 in series [2] was found to be 6.4 nM; in series [3], 1.05 nM.
The matching figures for `COc1cc2ncnc(Nc3ccccc3F)c2cc1OC`: 2.2, 12.8 nM and 32.2 nM.
In turn, `CCOc1cc2ncnc(Nc3cccc(Cl)c3)c2cc1OCC` gave a logP in series [1] of 4.31. Besides, the IC50 in series [2] amounted to 1.2 nM; in series [3], 0.38 nM.
In the case of `COc1cc2ncnc(Nc3cccc(Cl)c3)c2cc1OC`, the logP in series [1] worked out at 3.51.
In series [1], `COc1cc2ncnc(Nc3cccc(F)c3)c2cc1OC` gave a logP of 2.96.

Values taken from ChEMBL document CHEMBL1140296, “Anilinodialkoxyquinazolines: screening epidermal growth factor receptor tyrosine kinase inhibitors for potential tumor imaging probes” (J Med Chem, 2005).
